# Hits are enriched below; roughly 2.5% of the tested compounds scored in any of these assays.
# NS3 helicase inh: inhibitors of HCV NS3 helicase, primary screen, biochemical, Cy5 molecular beacon fluorescence; inhibition, % at 10.9 µM; hit rate 0.56% among 290,000; NS3 helicase DNA unwinding;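 active = inhibition above the mean of all tested compounds plus 3 SD, set per campaign, cut at about 35% in these data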;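 note: 0% = DMSO wells and 100% = thioflavine S control wells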
#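 Material: hepatitis C virus NS3 helicase domain fragment enzyme; measured by: Cy5 fluorescence, 0 and 60 min reads; control set: DMSO and thioflavine S; incubation: 60 min unwinding reaction at 25 °C after ATP addition; read-out basis: % inhibition from 60/0 min fluorescence ratio, DMSO 0%, thioflavine S 100%; repeats: singlicate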
# DNMT1 block: human DNMT1 methyltransferase inhibitors, primary screen, biochemical, molecular beacon, fluorescence, HinP1I cleavage, uHTS; inhibition (reported as % activation of signal), % at 10 µM; AID 588458, 2011; hit rate 0.83% among 360,000; in the data active = inhibition above about 50%
# MBD2 inh: inhibitors of MBD2 binding to methylated DNA, primary screen, biochemical, TR-FRET, DNA-binding domain, human; hit rate 0.31% among 370,000; MBD2 binding to methylated oligonucleotide; Methyl-CpG-binding domain protein 2 (Homo sapiens), Q9UBB5; AID 686964, 2013; inhibition, % at 4.4 µM; in the data active = inhibition above about 13%
# Target sequence (Q9UBB5 whole entry, looked up, the tested form may be a part): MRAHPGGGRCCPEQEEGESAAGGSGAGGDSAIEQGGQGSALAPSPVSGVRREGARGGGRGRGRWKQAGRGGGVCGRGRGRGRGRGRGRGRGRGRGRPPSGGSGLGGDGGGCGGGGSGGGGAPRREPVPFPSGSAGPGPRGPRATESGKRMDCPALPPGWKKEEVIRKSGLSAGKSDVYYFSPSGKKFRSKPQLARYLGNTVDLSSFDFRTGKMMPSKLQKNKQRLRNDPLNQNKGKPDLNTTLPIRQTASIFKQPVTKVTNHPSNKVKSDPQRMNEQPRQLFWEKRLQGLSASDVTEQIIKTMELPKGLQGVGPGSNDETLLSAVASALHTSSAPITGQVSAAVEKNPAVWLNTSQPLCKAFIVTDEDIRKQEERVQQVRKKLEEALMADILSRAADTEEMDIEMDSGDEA
# SUMO1 PPI mod: modulators of SUMO1 protein-protein interactions, primary screen, biochemical, uHTS; hit rate 0.33% among 360,000; SUMO1 binding to a labelled peptide, TR-FRET, 1 h; inhibition, % at 20 µM; Small ubiquitin-related modifier 1 (Homo sapiens), P63165; in the data active = inhibition above about 37%
# Target sequence (P63165 whole entry, looked up): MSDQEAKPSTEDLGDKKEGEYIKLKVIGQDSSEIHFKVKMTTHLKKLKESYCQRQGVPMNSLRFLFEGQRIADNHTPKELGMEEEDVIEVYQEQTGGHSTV
# Pemphigus Ab inh: inhibitors of pemphigus antibody binding to DSG3, primary screen, biochemical, bead-based, flow cytometry, scFv-GFP | hit rate 0.48% among 310,000 | DSG3-coupled beads, scFv-anti-DSG3-GFP binding; hits give low values | binding (percent of control), % at 10 µM | Desmoglein-3 (Homo sapiens), P32926 | AID 588358, 2011;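 active = binding more than 3 SD below its plate's average and above zero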;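 note: hits lower antibody fragment binding to DSG3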
# UHRF1 MBD2 ctr: UHRF1 methylated DNA binding inhibitors, primary screen, counter-screen for MBD2 inhibitor project, biochemical, TR-FRET, human UHRF1, single concentration. inhibition, % at 4.4 µM. E3 ubiquitin-protein ligase UHRF1 (Homo sapiens), Q96T88. UHRF1 binding to methylated oligo. AID 687016, 2013. hit rate 0.75% among 370,000; in the data active = inhibition above about 21%;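 note: UHRF1 SRA domain binding a hemimethylated CpG hairpin DNA probe; 0% = median of test compound wells and 100% = reference inhibitor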
# * marks the source's active call; other numbers are inactive results; u = inconclusive; x = not tested or not shown.
SMILES,NS3 helicase inh,DNMT1 block,MBD2 inh,SUMO1 PPI mod,Pemphigus Ab inh,UHRF1 MBD2 ctr
COc1cc(/C=C2\C(C)=C(C#N)c3nc(N)c(C#N)c(C)c32)ccc1OCC(=O)O,12,-3,1,45*,85,-6
NC(=O)c1ccc(NC(=O)CSC2=Nc3ccccc3C3CC=NN23)cc1 (stereo not given),0,-1,x,47*,97,x
CC(OC(=O)c1ccc([N+](=O)[O-])s1)C(=O)NC1CCCCC1C (stereo not given),x,71*,-2,13,102,9
O=C(COC(=O)c1ccc(O)cc1)Nc1cc(S(=O)(=O)N2CCCCCC2)ccc1Cl,x,2,-6,10,104,-1
O=C1C(=O)N(c2nccs2)C(c2ccccc2F)/C1=C(\O)c1ccc2c(c1)OCCO2 (stereo not given),26,0,9,-2,106,23*
CC(SCc1ccccc1)C(=O)Nc1ccc2c(c1)OCO2 (stereo not given),-6,-9,3,0,100,-2
COc1cc2c(cc1OC)C(c1ccccc1)NC(C)(C)C2 (stereo not given),16,0,-1,7,99,46*
Cc1noc(C)c1CNCc1ccccc1,3,-1,3,0,93,3
CCOC(=O)C1(CC2CCCCO2)CCN(Cc2cccnc2)CC1 (stereo not given),-2,-5,4,12,99,-1
Cc1cc(OC(C)C(=O)NCC(O)c2ccccc2)c2c(C)c(C)c(=O)oc2c1 (stereo not given),13,0,0,-7,u,2
Cc1nc(SCc2ccc(F)cc2)n[nH]1,-1,2,3,6,104,1
CCOc1ccc(NC(=O)CCC(=O)NNC(=O)COc2ccc(C)cc2)cc1,19,10,3,1,84*,0
CN(C(=O)c1ccc(C#N)cc1)c1nnc(-c2ccccn2)s1,-2,3,0,5,103,-1
Cc1ccc2nc(N/N=C/c3ccccc3C#N)nc(-c3ccccc3)c2c1,-7,-1,x,-19,97,x
Cn1c(SCc2ccc(F)cc2)nnc1-c1cnccn1,8,1,3,-3,76*,3
COc1ccc(NC(=O)/C=C/c2ccco2)cn1,13,20,2,-11,114,-1
O=C1CC(c2ccco2)CC(O)=C1C=Nc1cc(Cl)ccc1Cl (stereo not given),32,37,0,0,99,24*
COc1ccc(S(=O)(=O)Nc2cccc(S(=O)(=O)N(C)C)c2)cc1[N+](=O)[O-],x,1,8,-14,97,23*
CC(NC(=S)NNS(=O)(=O)c1cccc([N+](=O)[O-])c1)c1ccccc1 (stereo not given),8,1,-2,-20,101,2
N#CC1=C(N)OC2=C(C(=O)CC(c3ccco3)C2)C1c1ccc(OCc2c(F)cccc2Cl)cc1 (stereo not given),30,1,-2,13,107,-1
CCOc1cc(CNCCO)ccc1OCC(=O)NC(C)(C)C,15,4,-1,5,95,4
O=c1c2cnn(-c3ccccc3)c2ncn1CCc1ccccc1,2,22,2,0,97,47*
O=C(O)Cc1ccc(NC(=O)COc2ccc3ccccc3c2)cc1,8,1,1,2,103,-1
O=C(Cn1cnc2c(cnn2-c2ccccc2)c1=O)N1CCN(c2ccc(F)cc2)CC1,7,3,5,2,86*,2
COc1ccccc1NC1=NC(CO)(CO)CS1,-21,0,0,-2,97,0
SMILES,NS3 helicase inh,DNMT1 block,MBD2 inh,SUMO1 PPI mod,Pemphigus Ab inh,UHRF1 MBD2 ctr
CCOC(=O)C1=C(COc2ccccc2)NC(=O)NC1c1ccc(Br)cc1 (stereo not given),0,4,-3,47*,104,-2
COc1cccc(/C(O)=C/C(=O)C(=O)Nc2ccc(S(=O)(=O)NC(C)=O)cc2)c1,6,8,-3,-1,100,2
CN(C(=O)c1cccc(C#N)c1)c1nnc(-c2ccccn2)s1,-1,9,6,4,94,22*
NC(=O)CSc1nnc(COc2ccccc2)n1N,-1,5,-3,0,98,3
Cc1ccc(C)c(S(=O)(=O)Nc2cc(SCC(=O)O)c(O)c3ccccc23)c1,17,19,x,91*,x,x
Fc1ccc(CSc2ncnc3c2oc2ccccc23)cc1,2,3,4,-204,69*,8
COc1cc(/C=N/NC(=O)c2c(C)nnn2-c2nonc2N)ccc1O,3,1,-1,-12,84,-2
O=C(COc1ccc([N+](=O)[O-])cc1)Nc1cc(S(=O)(=O)N2CCCCC2)ccc1N1CCCCC1,x,11,10,5,103,22*
Cc1ccc2cc(CN(C)S(C)(=O)=O)c(=O)[nH]c2c1,3,1,-2,-1,106,35*
COC(=O)c1c(-c2ccc(OC)cc2)sc2ccc(N3CCOCC3)cc12,x,-27,-1,-3,66*,9
CC(C)(C)c1[nH]nc2c1C(c1ccc(OC(=O)c3ccco3)cc1)C(C#N)=C(N)O2 (stereo not given),-13,-10,-3,-2,98,-1
O=C(COC(=O)Cc1ccc(F)cc1)Nc1ccc2[nH]c(=O)[nH]c2c1,x,-2,-2,74*,90,-1
Cc1nc(S/C(=C\c2ccc(OCc3ccccc3Cl)cc2)C(=O)O)n[nH]1,4,-5,1,5,x,-1
COc1cccc(-c2ccc3c(c2)O[C@@H](CN(C)C(=O)C2CCOCC2)[C@H](C)CN([C@H](C)CO)S3(=O)=O)c1,x,-4,6,2,103,22*
S=C(Nc1cccnc1)NC1CCCCCCC1,-4,-3,2,3,114,1
O=C(CCC1CCCN(C(=O)Cn2cnnn2)C1)NCc1ccc(F)c(F)c1 (stereo not given),3,0,1,0,110,-3
Cc1ccc(OCC(=O)O/N=C(\N)c2ccccn2)cc1,2,1,0,3,105,2

# High-throughput results as filed in PubChem BioAssay.
